Nine molecules from PubChem BioAssay AID504768 (Southern Research Specialized Biocontainment Screening …, 2011) can be followed below.

The experiment can be described thus: K1F phage lysis inhibition in UTI89, confirmation, capsule biogenesis inhibitor project, UTI89 strain, C7 control, set 4 (AID 504768). Conditions: E. coli UTI89 K1F phage lysis inhibition, OD600; measured here: cytotoxicity CC50. In a few lines:
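Test system: E. coli UTI89 K1 and kpsM mutant | Medium: LB broth, overnight cultures diluted 1:100 | Probe or stimulus: K1F phage infection | Compound dosing: DMSO at 1% final | Times: 1.25 h compound pre-incubation at 37 °C shaking, lysis read 3 h post-phage | Technique: OD600 absorbance | Benchmarks: Phage-resistant kpsM mutant culture as control | Replication: Quadruplicate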
`O=C(Nc1nc2c(Cl)cc(Cl)cc2s1)c1ccccn1`: the CC50 (as a rule, the concentration giving 50% cytotoxicity) is 3.55 µM.

`O=C(Nc1nc2c(F)cc(F)cc2s1)c1ccncc1`: the CC50 turned out to be 71.8 µM.

As to `O=C(Nc1nc2c(F)cccc2s1)c1ccccn1`, the CC50 was 2.56 µM.

In the case of `O=C(Nc1nc2ccccc2s1)c1cccnc1`, the CC50 came to 129 µM.

As to `O=C(Nc1nc2ccc(F)cc2s1)c1ccccn1`, the CC50 was found to be 3.32 µM.

Turning to `O=C(Nc1nc2ccccc2s1)c1ccncc1`, the CC50 came out at 104 µM.

In turn, `O=C(Nc1nc2c(F)cc(F)cc2s1)c1ccccc1` came in with a CC50 of 30.9 µM.

The molecule `Cc1cc(C)c2nc(NC(=O)c3ccccn3)sc2c1` gave a CC50 of 6.19 µM.

As for `O=C(Nc1nc2c(F)cc(F)cc2s1)c1cccnc1`, the 50% cytotoxic concentration (CC50) is above 300 µM.
